In brackets after ≈: the same amount, converted by molar mass. Activity calls are given as the source filed them. The calls are words filed in the database; no cut-off is given here.

In assay [1] the test system is SH-SY5Y. Description: Induction of apoptosis in human SH-SY5Y cells at 1 uM after 6 hrs by Annexin V-FITC/PI staining based flow cytometry. It is filed as functional, cell-based. The essentials:
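SH-SY5Y cells in DMEM/F-12 with 10% FBS at 37 °C, 5% CO2, seeded at 1 × 10^6 cells per well and exposed 6 h. They were then washed in PBS, stained 15 min with annexin V–FITC plus propidium iodide in binding buffer, and 10 000 events were read by imaging flow cytometry. Cells were classed as viable, apoptotic, late apoptotic or necrotic. Three independent experiments; mean ± SEM; Student's t test vs untreated cells.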

Assay [2] deals with SH-SY5Y. The experiment in a line: Cytotoxicity against human SH-SY5Y cells assessed as decrease in cell viability at 0.001 to 100 uM after 24 hrs by MTT assay. It is filed as functional, cell-based. In a few lines:
(§1)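 SH-SY5Y cells were grown in DMEM/F-12 with 10% FBS at 37 °C in 5% CO2. Cells were seeded at 5 × 10^4 per well one day ahead, then treated at 0.001–100 μM for 24 h. MTT at 500 μg/mL was added for 1 h at 37 °C, cells were lysed with 5% SDS, and absorbance was read at 595 nm. The saponin death control was subtracted, and IC50 came from a log(inhibitor)–response fit.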
(Tetrazolium dyes change colour on reduction, which living cells bring about.)

The subject of assay [3] is Vibrio anguillarum. Description: Antimicrobial activity against Vibrio anguillarum CIP 63.36T after 24 hrs by broth micro dilution assay. The format is functional. In a few lines:
(§2)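 Compounds were in DMSO (at most 5% of total volume) and were incubated with the strain in PB medium in 96-well plates at 37 °C for 24 h with stirring. Growth was read as optical density at 630 nm. Runs were in triplicate and averaged. Wells without growth were plated on rich solid medium to tell bacteriostatic from bactericidal action.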

In assay [4] the test system is Shewanella baltica. Description: Antimicrobial activity against Shewanella baltica CIP 105850T after 24 hrs by broth micro dilution assay. It is filed as functional. In a few lines: as §2
Assay [5] deals with Paracentrotus lividus. Description: Antiproliferative activity against Paracentrotus lividus eggs assessed as inhibition of first cell division measured 75 mins post fertilization by inverted microscopy. To be noted: 1.25 h.
For assay [6], the system named is Escherichia coli. The experiment in a line: Antimicrobial activity against Escherichia coli CIP 54.8 after 24 hrs by broth micro dilution assay. The format is functional. To be noted: CIP 54.8, 24 h. The essentials: as §2
Assay [7] relates to Aeromonas salmonicida. Description: Antimicrobial activity against Aeromonas salmonicida subsp. salmonicida CIP 103209T after 24 hrs by broth micro dilution assay. The format is functional. The essentials: as §2
Assay [8] has as its system Micrococcus luteus. The experiment in a line: Antimicrobial activity against Micrococcus luteus CIP A270 after 24 hrs by broth micro dilution assay. It is filed as functional. The following applies: CIP A270, 24 h. In a few lines: as §2
The subject of assay [9] is Paracentrotus lividus. The experiment in a line: Cell cycle arrest in Paracentrotus lividus eggs assessed as dispersion of condensed DNA in nucleus at 5 uM measured 60 mins post fertilization by DAPI staining staining based assay. The format is functional, organism-based. The essentials: (§3)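 Fertilized P. lividus eggs were treated with 5 μM compound and stained with DAPI to show nuclear DNA at 30 and 60 min post-fertilization. Chromatin state was compared with untreated control eggs.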

Assay [10] concerns Paracentrotus lividus. Description: Induction of apoptosis in Paracentrotus lividus eggs assessed as DNA localization at nuclear periphery at 5 uM measured 30 mins post fertilization by DAPI staining staining based assay. The format is functional, organism-based. In a few lines:
as §3

Assay [11] has as its system Paracentrotus lividus. Description: Antiproliferative activity against Paracentrotus lividus eggs assessed as inhibition of first cell division at 2 uM measured 75 mins post fertilization by inverted microscopy relative to control. The following applies: 1.25 h. It is filed as functional. The essentials: (§4)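 Paracentrotus lividus gametes were collected after acetylcholine injection into the coelomic cavity. Fertilized eggs were incubated with compound at 0–30 μM in 96-well microplates. Dividing eggs were scored under an inverted microscope at 75 min post-fertilization, when control eggs had completed first cleavage. The percentage of dividing eggs was recorded.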

The subject of assay [12] is Paracentrotus lividus. Description: Antiproliferative activity against Paracentrotus lividus eggs assessed as inhibition of cell division at 5 uM measured 80 mins post fertilization by reversed optical microscopy. It is filed as functional, organism-based. In a few lines: (§5)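 P. lividus fertilized eggs were kept with 5 μM compound, with controls in seawater containing 1% MeOH. Morphology was scored under a reversed optical microscope (20×) at 80 min, 120 min and 18 h post-fertilization. The percentage of each typical phenotype was recorded.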

The test system of assay [13] is Paracentrotus lividus. Description: Induction of morphological changes in Paracentrotus lividus eggs assessed as granulations of plasmic membrane at 5 uM measured 80 to 120 mins post fertilization by reversed optical microscopy. It is filed as functional, organism-based. In a few lines: as §5
Assay [14] has as its system SH-SY5Y. The experiment in a line: Cytotoxicity against human SH-SY5Y cells assessed as decrease in cell viability after 24 hrs by MTT assay. The format is functional, cell-based. The essentials:
as §1

For assay [15], the system named is Paracentrotus lividus. The experiment in a line: Antiproliferative activity against Paracentrotus lividus eggs assessed as cells divided with formation of extracellular cytoplasmic granules at 5 uM measured 80 mins post fertilization by reversed optical microscopy. It is filed as functional. In a few lines:
as §5

For assay [16], the system named is Paracentrotus lividus. The experiment in a line: Induction of morphological changes in Paracentrotus lividus eggs assessed as membrane blebbing at 5 uM measured 80 to 120 mins post fertilization by reversed optical microscopy. It is filed as functional, organism-based. In a few lines: as §5
The test system of assay [17] is Paracentrotus lividus. The experiment in a line: Inhibition of cell division in Paracentrotus lividus eggs assessed as reduction in reaching mesenchymal blastula stage at 5 uM measured 18 hrs post fertilization by reversed optical microscopy. The format is functional, organism-based. The essentials: as §5
In assay [18] the test system is Paracentrotus lividus. The experiment in a line: Antiproliferative activity against Paracentrotus lividus eggs assessed as inhibition of first cell division at 4 uM measured 75 mins post fertilization by inverted microscopy relative to control. To be noted: 1.25 h. It is filed as functional. The essentials:
as §4

Assay [19] has as its system Paracentrotus lividus. Description: Induction of apoptosis in Paracentrotus lividus eggs assessed as DNA condensation at 5 uM measured 30 mins post fertilization by DAPI staining staining based assay. The format is functional, organism-based. The essentials:
as §3

Assay [20] deals with Paracentrotus lividus. The experiment in a line: Induction of DNA fragmentation in Paracentrotus lividus eggs at 5 uM measured 60 mins post fertilization by TUNEL based fluorescence assay. The format is functional, organism-based. The essentials: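 P. lividus eggs were treated with 5 μM compound. Before first division (60 min post-fertilization), fluorescent TUNEL labelling of 3′-OH DNA ends was done. DNase-treated eggs served as positive control and untreated eggs as negative control.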

Assay [21] concerns SH-SY5Y. The experiment in a line: Induction of apoptosis in human SH-SY5Y cells at 6 uM after 6 hrs by Annexin V-FITC/PI staining based flow cytometry. The format is functional. In a few lines:
(§6)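 SH-SY5Y cells were seeded at 1 × 10^6 per well and treated 6 h at 6 μM. Cells were washed in PBS and stained with annexin V–FITC and propidium iodide for 15 min. 10 000 events were analysed by imaging flow cytometry and classed as viable, apoptotic, late apoptotic or necrotic. Staurosporine (1 μM) was the death control. Data are mean ± SEM of three experiments, with Student's t test.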
A general note: Flow cytometry measures light scatter and fluorescence of single cells or particles in a stream.

Assay [22] concerns SH-SY5Y. The experiment in a line: Induction of cell death in human SH-SY5Y cells at 15 uM pretreated with caspase inhibitor ZVAD-FMK for 24 hrs followed by compound addition measured after 6 hrs by MTT assay. The format is functional, cell-based. The essentials:
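SH-SY5Y cells were seeded as for MTT and preincubated with 40 μM Z-VAD-FMK for 24 h. Compound was then added (5, 10, 15 μM) for 6 h, and viability was read by MTT as % of untreated cells. Staurosporine (0.5 μM) was the apoptosis control. Data are mean ± SEM of three independent experiments in triplicate, with Student's t test.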

Assay [23] deals with SH-SY5Y. Description: Induction of apoptosis in human SH-SY5Y cells assessed as necrotic cells at 6 uM after 6 hrs by Annexin V-FITC/PI staining based flow cytometry. The format is functional. In a few lines: as §6

For `CN[C@@H]1C[C@H]2O[C@@](C)([C@@H]1OC)n1c3ccccc3c3c4c(c5c6ccccc6n2c5c31)C(=O)NC4`, the outcome in assay [1] was Active.
The term MIC denotes the lowest concentration that inhibits growth of the organism. The low end stands for a more susceptible organism, the high end for a less susceptible organism. Usually IC50 stands for the point on the concentration scale where inhibition reaches its midpoint. On to `C#CCCC[C@H]1OC(=O)[C@H]([C@@H](C)CC)N(C)C(=O)[C@@H]2CCCN2C(=O)[C@H](Cc2ccccc2)OC(=O)[C@H](C(C)C)N(C)C(=O)[C@H](C(C)C)NC(=O)[C@H]1C`, for which the outcome in assay [2] was inactive. The minimal inhibitory concentration (MIC) in assay [3] was 33 µM (≈ 24.3 µg/mL); in assay [4], > 50 µM; in assay [6] it was 35 µM (≈ 25.8 µg/mL); in assay [7], 27 µM (≈ 19.9 µg/mL); in [8], 47 µM (≈ 34.6 µg/mL). In addition, the IC50 in assay [5] was 11 µM.
A word on the inhibition: it is how much of the control response was suppressed. As for `C=CCCC[C@H]1OC(=O)[C@H]([C@@H](C)CC)N(C)C(=O)[C@@H]2CCCN2C(=O)[C@H](Cc2ccccc2)OC(=O)[C@H](C(C)C)N(C)C(=O)[C@H](C(C)C)NC(=O)[C@H]1C`, the MIC in assay [3] turned out to be 8.5 µM (≈ 6.28 µg/mL); in assay [4] it was 22 µM (≈ 16.3 µg/mL); in [6], 12 µM (≈ 8.87 µg/mL); in assay [7] it was 9.4 µM (≈ 6.95 µg/mL); in [8] it was 29 µM (≈ 21.4 µg/mL). Besides, the outcome in [9], in [10], in [13], in [16], in assay [19] and in assay [20] was Active. Further, in assay [11], the inhibition at 2 µM came to 10%. Besides, the IC50 in assay [5] stood at 3.9 µM; in assay [14], 14 µM. Besides, the inhibition entry in assay [12] and in assay [17] was “Active” in each case. Further, the Activity in assay [15] worked out at 8%. Also, the inhibition at 4 µM in assay [18] was 60%.
Take `CCCCC[C@H]1OC(=O)[C@H]([C@@H](C)CC)N(C)C(=O)[C@@H]2CCCN2C(=O)[C@H](Cc2ccccc2)OC(=O)[C@H](C(C)C)N(C)C(=O)[C@H](C(C)C)NC(=O)[C@H]1C`: the Activity stood at 7.9% in [21] and 36% in [23]. Also, the minimal inhibitory concentration (MIC) was 7 to 7.4 µM (≈ 5.19 to 5.48 µg/mL) in assay [3]; 16 µM (≈ 11.9 µg/mL) in assay [4]; 14 µM (≈ 10.4 µg/mL) in assay [6]; 6.7 to 7 µM (≈ 4.96 to 5.19 µg/mL) in assay [7]; 17 µM (≈ 12.6 µg/mL) in assay [8]. Moreover, the result in [22] was Active. Further, the IC50 in assay [5] was determined as 7 µM; in [14] it was 6 µM.

Values taken from ChEMBL document CHEMBL4145585, “Structures and Activities of Tiahuramides A-C, Cyclic Depsipeptides from a Tahitian Collection of the Marine Cyanobacterium Lyngbya majuscula” (J Nat Prod, 2018).
